Experimental data as given in ChEMBL document CHEMBL1154599 (J Med Chem, 2009).

Assays:
[1] = target: T1, Amine oxidase [flavin-containing] A (Rattus norvegicus, UniProt P21396); assay: Inhibition of MAO-A from Wistar rat brain by radioenzymatic assay
T1 sequence (P21396 whole entry): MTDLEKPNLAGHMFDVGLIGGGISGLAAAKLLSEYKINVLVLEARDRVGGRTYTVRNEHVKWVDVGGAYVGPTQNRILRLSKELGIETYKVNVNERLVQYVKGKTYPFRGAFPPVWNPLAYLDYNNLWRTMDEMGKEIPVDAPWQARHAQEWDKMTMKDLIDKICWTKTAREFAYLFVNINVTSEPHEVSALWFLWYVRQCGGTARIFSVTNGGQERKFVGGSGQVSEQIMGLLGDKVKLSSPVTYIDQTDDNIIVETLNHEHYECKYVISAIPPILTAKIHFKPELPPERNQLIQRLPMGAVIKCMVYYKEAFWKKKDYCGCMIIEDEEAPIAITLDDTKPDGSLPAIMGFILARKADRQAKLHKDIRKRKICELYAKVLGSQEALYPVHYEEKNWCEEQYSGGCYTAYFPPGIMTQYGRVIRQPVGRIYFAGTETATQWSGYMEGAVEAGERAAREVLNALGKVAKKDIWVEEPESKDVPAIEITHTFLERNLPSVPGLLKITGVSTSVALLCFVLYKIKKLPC
Procedure, shortened: (§1)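 Crude mitochondrial fraction from male Wistar rat brain (150-175 g), 500 μg protein in 0.1 M phosphate pH 7.40. Preincubated 30 min at 37 °C with compound. Substrate then added: [14C]5-HT 5 μM for 30 min (MAO-A) or [14C]PEA 0.5 μM for 10 min (MAO-B), 37 °C. Stopped with acid, deaminated metabolites extracted into ether or toluene, counted by scintillation.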

[2] = target: T2, Amine oxidase [flavin-containing] B (Rattus norvegicus, UniProt P19643); assay: Inhibition of MAO-B from Wistar rat brain by radioenzymatic assay; procedure, shortened: as §1
T2 sequence (P19643 whole entry): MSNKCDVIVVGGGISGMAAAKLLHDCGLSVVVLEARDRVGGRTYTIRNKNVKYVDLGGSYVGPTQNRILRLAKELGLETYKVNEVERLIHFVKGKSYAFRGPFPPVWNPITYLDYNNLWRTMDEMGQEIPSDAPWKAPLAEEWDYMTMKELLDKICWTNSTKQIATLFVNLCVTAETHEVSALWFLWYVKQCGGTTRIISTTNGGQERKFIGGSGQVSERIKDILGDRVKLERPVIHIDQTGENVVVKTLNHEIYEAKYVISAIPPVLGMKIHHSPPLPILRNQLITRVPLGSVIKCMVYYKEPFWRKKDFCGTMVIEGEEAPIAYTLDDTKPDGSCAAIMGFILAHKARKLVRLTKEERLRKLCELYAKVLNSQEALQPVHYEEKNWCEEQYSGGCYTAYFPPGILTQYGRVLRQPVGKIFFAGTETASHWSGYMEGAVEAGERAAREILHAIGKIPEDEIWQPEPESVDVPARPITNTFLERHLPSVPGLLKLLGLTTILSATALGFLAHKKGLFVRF

[3] = organism: Rattus norvegicus; assay: Selectivity index, ratio of IC50 for rat MAO-A to IC50 for rat MAO-B
Procedure, shortened: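 Ratio of IC50 values from rat brain mitochondrial radioenzymatic assays: MAO-A with [14C]5-HT 5 μM, 30 min, and MAO-B with [14C]PEA 0.5 μM, 10 min. Both after 30 min preincubation with compound at 37 °C.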

[4] = target: T1, Amine oxidase [flavin-containing] A; assay: Inhibition of MAO-A from Wistar rat brain at 10 uM by radioenzymatic assay
[5] = Permeability across PAMPA membrane assessed as permeability coefficient at 617 uM by HDM-PAMPA assay; type: ADME
Procedure, shortened: (§2)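 HDM-PAMPA on polycarbonate filters coated with hexadecane (applied in hexane, which was evaporated). Donor at 617 μM in 0.1 M phosphate pH 6.8 with 5% DMSO, same pH in donor and acceptor. Incubated 5 h at room temperature with shaking at 75 rpm. Compartments quantified by HPLC. Pe, retention R and CA(t)/CD(0) calculated by equations 1-2. Quadruplicate.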

[6] = Permeability across PAMPA membrane assessed as retention at 617 uM by HDM-PAMPA assay; type: ADME; procedure, shortened: as §2
[7] = Octanol-water partition coefficient, log P calculated with Bioloom (BioByte)
[8] = Permeability across PAMPA membrane assessed as amount of drug reaching acceptor compartment at 617 uM by HDM-PAMPA assay; type: ADME; procedure, shortened: as §2

SMILES	IC50 [1] [µM]	IC50 [2] [µM]	Ratio IC50 [3]	also measured
CCCCNC(=O)Cc1cc(=O)oc2cc(OCc3cccc(Cl)c3)ccc12	> 100	> 10	–	–
NC(=O)[C@@H]1CCCN1c1cc(=O)oc2cc(OCc3ccccc3)ccc12	99.8	16.1	6	–
CNC(=O)Cc1cc(=O)oc2cc(OCc3cccc(Cl)c3)ccc12	0.5	0.024	21	–
CN(C)C(=O)Cc1cc(=O)oc2cc(OCc3ccccc3)ccc12	23.1	0.4	58	–
NC(=O)Cc1cc(=O)oc2cc(OCc3cccnc3)ccc12	21	1.3	16	–
CN(C)C(=O)Cc1cc(=O)oc2cc(OCc3cccc(Cl)c3)ccc12	–	–	> 2400	–
NC(=O)Cc1cc(=O)oc2cc(OCc3ccccc3)ccc12	8	0.2	40	–
CN(C)Cc1cc(=O)oc2cc(OCc3cccc(F)c3)ccc12	> 100	0.51	> 196	–
CN(Cc1ccccc1)Cc1cc(=O)oc2cc(OCc3cccc(Cl)c3)ccc12	> 100	8	> 13	–
CNCCc1cc(=O)oc2cc(OCc3cccc(Cl)c3)ccc12	–	–	247	–
O=c1cc(CNCc2ccccc2)c2ccc(OCc3cccc(Cl)c3)cc2o1	> 100	3.6	> 28	–
NCCNC(=O)Cc1cc(=O)oc2cc(OCc3cccc(Cl)c3)ccc12	> 100	> 10	–	–
CN(C)Cc1cc(=O)oc2cc(OCc3ccccc3)ccc12	100	1.8	56	–
CC(C)NCc1cc(=O)oc2cc(OCc3cccc(F)c3)ccc12	91	3.8	24	–
C[C@H](Nc1cc(=O)oc2cc(OCc3cccc(Cl)c3)ccc12)C(N)=O	–	0.21	–	inhibition at 10 µM [4]: 35%
CNC(=O)Cc1cc(=O)oc2cc(OCc3ccccc3)ccc12	2.8	0.015	187	–
NC(=O)[C@H](CO)Nc1cc(=O)oc2cc(OCc3cccc(Cl)c3)ccc12	> 100	2.4	> 42	–
C[C@H](NCc1cc(=O)oc2cc(OCc3ccccc3)ccc12)C(N)=O	22.7	1.8	13	–
NC(=O)Cc1cc(=O)oc2cc(OCc3cccc(O)c3)ccc12	4.27	1	4	–
CN(C)CCc1cc(=O)oc2cc(OCc3ccccc3)ccc12	25.9	0.46	56	–
NCc1cc(=O)oc2cc(OCc3cccc(Cl)c3)ccc12	2	0.015	133	–
NC(=O)Cc1cc(=O)oc2cc(OCc3ccncc3)ccc12	26.5	2	13	–

SMILES	IC50 [1] [µM]	IC50 [2] [µM]	Ratio IC50 [3]	also measured
NC(=O)Cc1cc(=O)oc2cc(OCc3cccc(Cl)c3)ccc12	26	0.03	867	–
C[C@H](Nc1cc(=O)oc2cc(OCc3ccccc3)ccc12)C(N)=O	100	0.68	147	–
CC(C(N)=O)c1cc(=O)oc2cc(OCc3cccc(F)c3)ccc12 (racemic)	2	0.1	20	–
NC(=O)[C@@H]1CCCN1Cc1cc(=O)oc2cc(OCc3ccccc3)ccc12	35	0.38	92	–
CN(C)Cc1cc(=O)oc2cc(OCc3cccc(Cl)c3)ccc12	50.8	1.12	45	–
N#CCc1cc(=O)oc2cc(OCc3cccc(Cl)c3)ccc12	0.47	0.016	29	–
NCc1cc(=O)oc2cc(OCc3ccccc3)ccc12	4.4	0.021	210	–
NNC(=O)Cc1cc(=O)oc2cc(OCc3cccc(Cl)c3)ccc12	2.5	0.09	28	–
NC(=O)[C@@H]1CCCN1c1cc(=O)oc2cc(OCc3cccc(Cl)c3)ccc12	–	9.6	–	inhibition at 10 µM [4]: 5%
CC(C(N)=O)c1cc(=O)oc2cc(OCc3ccccc3)ccc12 (racemic)	6.26	0.1	63	–
NNC(=O)Cc1cc(=O)oc2cc(OCc3ccccc3)ccc12	1.44	–	36	–
O=C(Cc1cc(=O)oc2cc(OCc3cccc(Cl)c3)ccc12)NCc1ccccc1	> 100	5	> 20	–
NC(=O)Cc1cc(=O)oc2cc(OCc3cccc(F)c3)ccc12	–	–	1400	–
Cc1cc(=O)oc2cc(OCc3cccc(Cl)c3)ccc12	–	–	–	log Pe [5]: -4.13 cm/s; permeability [6]: 72%; logP [7]: 4.73; permeability [8]: 3.7%
NCCc1cc(=O)oc2cc(OCc3cccc(Cl)c3)ccc12	–	–	127	–
CCCCN(C)C(=O)Cc1cc(=O)oc2cc(OCc3cccc(Cl)c3)ccc12	> 100	> 10	–	–
NC(=O)[C@@H]1CCCN1Cc1cc(=O)oc2cc(OCc3cccc(F)c3)ccc12	> 100	0.85	> 117	–
N#CCc1cc(=O)oc2cc(OCc3ccccc3)ccc12	0.2	0.23	0.9	–
CCNCc1cc(=O)oc2cc(OCc3cccc(F)c3)ccc12	22.6	0.1	226	–
CNCc1cc(=O)oc2cc(OCc3ccc4c(c3)OCO4)ccc12	5.4	0.02	270	–
CNCc1cc(=O)oc2cc(OCc3cccc(F)c3)ccc12	–	0.018	–	–
CNCc1cc(=O)oc2cc(OCc3ccccc3)ccc12	15.4	0.028	550	–
